# From ChEMBL document CHEMBL1127506, “Novel ligands specific for mitochondrial benzodiazepine receptors: 6-arylpyrrolo[2,1-d][1,5]benzothiazepine derivatives. Synthesis, structure-activity relationships, and molecular modeling studies” (J Med Chem, 1994)
# Molecular target: T1, Translocator protein (Rattus norvegicus, UniProt P16257)
# Test: Displacement of [3H]-PK 11195 from peripheral (mitochondrial) benzodiazepine receptor (inactive); call rule not given here
# Procedure, shortened: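 Male CD rat cortex (about 150 g) homogenized in ice-cold 50 mM PBS, pH 7.4, spun at 50000g for 10 min, and washed three times. 10 mg original wet tissue incubated with 1 nM [3H]PK 11195 and 8–12 drug concentrations (highest 10^-5 M) for 120 min at 4 °C. Nonspecific binding with 1 μM PK 11195. GF/B filtration, scintillation counting, triplicate points, IC50 by nonlinear curve fitting.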
# T1 sequence (P16257 whole entry, looked up): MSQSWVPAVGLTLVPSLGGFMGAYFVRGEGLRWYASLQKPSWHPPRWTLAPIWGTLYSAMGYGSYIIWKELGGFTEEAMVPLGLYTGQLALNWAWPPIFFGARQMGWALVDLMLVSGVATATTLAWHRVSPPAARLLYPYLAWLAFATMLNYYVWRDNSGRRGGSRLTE
row,SMILES,IC50
1,O=C1c2cccn2-c2ccccc2S(=O)(=O)C1c1ccccc1 (centres undefined),Not Active
2,COc1ccc(C2=C(OC(=O)c3ccncc3)c3cccn3-c3ccccc3S2)cc1,Not Active
3,COc1ccc(C2=C(OC(=O)c3c(OC)cc(OC)cc3OC)c3cccn3-c3cc(C(F)(F)F)ccc3S2)cc1,Not Active
4,COc1ccc(C2=C(OC(=O)c3cccnc3)c3cccn3-c3ccccc3S2)cc1,Not Active
5,COc1ccc(C2=C(OC(=O)c3c(OC)cc(OC)cc3OC)c3cccn3-c3cc(Cl)ccc3S2)cc1,Not Active
6,COc1ccc([C@H]2Sc3ccccc3-n3cccc3[C@H]2OC(C)=O)cc1,Not Active
7,COc1ccc(C2=C(OC(=O)c3c(OC)cc(OC)cc3OC)c3cccn3-c3ccccc3S2)cc1,Not Active

# Molecular target: T1, Translocator protein
# Test: Displacement of [3H]-PK 11195 from peripheral (mitochondrial) benzodiazepine receptor
row,SMILES,IC50 [µM]
1,CCC(=O)OC1=C(c2ccccc2)Sc2ccc(Cl)cc2-n2cccc21,0.82
2,CC(=O)OC1=C(c2ccccc2)[S+]([O-])c2ccccc2-n2cccc21 (centres undefined),0.69
3,COc1ccc(C2=C(OC(=O)N(C)C)c3cccn3-c3cc(Cl)ccc3S2)cc1,0.17
4,CCCC(=O)OC1=C(c2ccc(OC)cc2)[S+]([O-])c2ccccc2-n2cccc21 (centres undefined),0.27
5,CC(=O)OC1=C(c2ccccc2)Sc2ccc(Cl)cc2-n2cccc21,0.56
6,COc1ccc(C2=C(OC(=O)N(C)C)c3cccn3-c3ccccc3S2)cc1,0.009
7,O=C1CSc2ccccc2-n2cccc21,> 14
8,COc1ccc(C2Sc3ccccc3-n3cccc3C2=O)cc1 (centres undefined),2.09
9,CCCC(=O)OC1=C(c2ccc(OC)cc2)Sc2ccccc2-n2cccc21,0.028
10,CCC(=O)OC1=C(c2ccc(OC)cc2)Sc2ccc(C(F)(F)F)cc2-n2cccc21,2.95
11,COc1ccc(C2=C(OS(C)(=O)=O)c3cccn3-c3ccccc3S2)cc1,0.095
12,COc1ccc(C2=C(OC(C)=O)c3cccn3-c3cc(Cl)ccc3S2)cc1,0.65
13,COc1ccc(C2=C(OC(C)=O)c3cccn3-c3cc(OC)ccc3S2)cc1,1.81
14,CCCC(=O)OC1=C(c2ccccc2)Sc2ccccc2-n2cccc21,0.022
15,CCC(=O)OC1=C(c2ccc(OC)cc2)Sc2ccccc2-n2cccc21,0.03
16,COc1ccc(C2C(=O)c3cccn3-c3ccccc3[S+]2[O-])cc1 (centres undefined),23
17,COc1ccc(C2=C(OC(C)=O)c3cccn3-c3ccccc3[S+]2[O-])cc1 (centres undefined),2.09
18,COc1ccc(C2=C(OC(=O)N(C)C)c3cccn3-c3cc(C(F)(F)F)ccc3S2)cc1,0.29
19,CCCCC(=O)OC1=C(c2ccccc2)Sc2ccccc2-n2cccc21,0.048

row,SMILES,IC50 [µM]
1,COc1ccc(C2=C(OC(C)=O)c3cccn3-c3cc(C(F)(F)F)ccc3S2)cc1,4.53
2,COc1ccc(C2=C(OC(C)=O)c3cccn3-c3ccccc3S2)cc1,0.034
3,COc1ccc(C2=C(OC(C)=O)c3cccn3-c3ccccc3S2(=O)=O)cc1,0.64
4,CC(=O)OC1=C(c2ccccc2)Sc2ccccc2-n2cccc21,0.02
5,CN(C)C(=O)OC1=C(c2ccccc2)Sc2ccccc2-n2cccc21,0.009
6,CC(=O)OC1=C(c2ccccc2)Sc2cc(Cl)ccc2-n2cccc21,0.23
7,CC(=O)OC1=C(c2ccccc2)Sc2c(Cl)cccc2-n2cccc21,0.008
8,CCCCCC(=O)OC1=C(c2ccccc2)Sc2ccccc2-n2cccc21,0.023
9,CC(=O)OC1=C(c2ccccc2)S(=O)(=O)c2ccccc2-n2cccc21,1.14
10,O=C1c2cccn2-c2ccccc2SC1c1ccccc1 (centres undefined),1.22
11,CS(=O)(=O)OC1=C(c2ccccc2)Sc2ccccc2-n2cccc21,0.06
12,COc1ccc(C2Sc3ccc(C(F)(F)F)cc3-n3cccc3C2=O)cc1 (centres undefined),6.21
13,CCC(=O)OC1=C(c2ccccc2)Sc2ccccc2-n2cccc21,0.067
14,CCC(=O)OC1=C(c2ccc(OC)cc2)Sc2ccc(Cl)cc2-n2cccc21,0.49
15,COc1ccc(C2=C(OC(C)=O)c3cccn3-c3ccc(Cl)cc3S2)cc1,0.24
16,COc1ccc(C2=C(OC(C)=O)c3cccn3-c3cccc(Cl)c3S2)cc1,0.02
17,O=C1c2cccn2-c2ccccc2[S+]([O-])C1c1ccccc1 (centres undefined),14.7
18,COc1ccc(C2Sc3ccc(Cl)cc3-n3cccc3C2=O)cc1 (centres undefined),1.41
